This note sets out measurements from the array DNA melting data of Ke et al. (doi:10.1101/2024.01.08.574731).

Data set [1] is described as follows: folding enthalpy; higher = less favourable; fluorescence melt of hairpins on a sequencing array, two-state fit. Conditions: sodium 0.088 M. The method, boiled down: (§1)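 Two-state fits, bootstrapped, provided melting temperature and folding enthalpy from Cy3 fluorescence normalised to pre-quench Cy3 and to control constructs. Library hairpins with annealed Cy3 and quencher oligos were imaged on a sequenced MiSeq flow cell in 50 mM Na-HEPES pH 8.0, 25 mM NaCl, at 2.5 °C intervals up to 60 °C. Four replicates were combined with inverse-variance weighting. A 9.35 °C upward shift was applied to fitted temperatures to match UV melts.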

Data set [2] is described as follows: melting temperature; fluorescence melt of hairpins on a sequencing array, two-state fit, raised by 9.35 °C to match UV melts. Conditions: sodium 0.088 M. The method, boiled down:
as §1

In the case of GGCATCGAAAGATTGCC ((((((....))).))), in data set [1], the folding enthalpy is -31.1 kcal/mol. Also, in data set [2], the Tm is 52.7 °C.
On the same counts, the results for CGTCCGGAAACGGAACG ((((((....))).))) are -24.9 kcal/mol and 49.9 °C.
For the sequence GGATTGGGAAACTAATCC (((((.(....).))))), the folding enthalpy in data set [1] was -33.9 kcal/mol. In addition, the Tm in data set [2] came to 43.5 °C.
On the same counts, the results for GGCACCGAAAGGTCAGCC ((((((....)))..))) are -24.2 kcal/mol and 49.2 °C.
On the same counts, the results for GATGTAGGAAACTACATC (((((((....))))))) are -40.4 kcal/mol and 54.6 °C.
On the same counts, the results for CGGTGCCGGAAACGGCCG (((..(((....)))))) are -9.28 kcal/mol and 47.5 °C.
With GCGAGTGTCGC ((((...)))), the folding enthalpy in data set [1] was -13.9 kcal/mol. For the same sequence, in data set [2], the Tm came to 47 °C.
Turning to GTTTTGGGAAACCAAAAC (((((((....))))))), the folding enthalpy in data set [1] was -43.5 kcal/mol. Moreover, the Tm in data set [2] was found to be 57.5 °C.
On the same counts, the results for GTGTGCGGAAACGTACGC (.((.((....)).)).) are -27.3 kcal/mol and 48 °C.
On the same counts, the results for GATCATCTTAATGATC ((((((....)))))) are -36.5 kcal/mol and 49 °C.
On the same counts, the results for GCGCTGCGAAAGCGGTGC ((.(.((....)).).)) are -31.8 kcal/mol and 66.7 °C.
As to GATATGCCGAAAGGCATC (((..(((....)))))), in data set [1], the folding enthalpy was -7.19 kcal/mol. Further, the Tm in data set [2] came to 38.5 °C.
On the same counts, the results for GGCTGCGAAAGCAGGGCC ((((((....)))..))) are -13 kcal/mol and 53.1 °C.
With AGACTGAAAAGTCT (((((....))))), the folding enthalpy in data set [1] was -16.9 kcal/mol. Besides, the Tm in data set [2] was 46 °C.
In the case of GATAAGGGAAACCTTGTC ((.((((....)))).)), the folding enthalpy in data set [1] was -20.7 kcal/mol. The Tm in data set [2] stood at 37.9 °C.
On the same counts, the results for GCTAAGGGAAACCTTGGC ((.((((....)))).)) are -29.4 kcal/mol and 47.6 °C.
On the same counts, the results for GGACGCGAAAGCGGTTCC ((((((....)))..))) are -11.6 kcal/mol and 45.7 °C.
On the same counts, the results for GCGTACGGAAACGCACGC ((((.((....)).)))) are -46.7 kcal/mol and 55.4 °C.
In the case of GCGTCTGGAAACGGATGC ((.((.(....).)).)), in data set [1], the folding enthalpy is -35.5 kcal/mol. The Tm in data set [2] was determined as 44.4 °C.
On the same counts, the results for GCGATCGGAAACGACCGC (((.(((....))).))) are -48.9 kcal/mol and 55.5 °C.
On the same counts, the results for GGAGAAGGAAACTTTTCC (((.(((....))).))) are -26.2 kcal/mol and 31.1 °C.
On the same counts, the results for GCCTCGCGAAAGCTATGC ((.(.((....)).).)) are -4.77 kcal/mol and 15.9 °C.
Take GGGCAAGCGAAAGCTCCC (((..(((....)))))): the folding enthalpy in data set [1] is -19 kcal/mol. In addition, in data set [2], the Tm turned out to be 44.6 °C.
On the same counts, the results for CGCTCGGAAACGATTGCG ((((((....)))..))) are -25.4 kcal/mol and 39.8 °C.
GCAACGCGAAAGCATAGC ((.(.((....)).).)): the folding enthalpy in data set [1] is -9.72 kcal/mol. Also, in data set [2], the Tm turned out to be 37.5 °C.
On the same counts, the results for GCTTGGCGAAAGCCTAGC (((.(((....))).))) are -41.9 kcal/mol and 57.6 °C.
On the same counts, the results for GTGAGGGGAAACCTTCAC ((((.((....)).)))) are -28.8 kcal/mol and 46 °C.
In the case of GCTTAGCGAAAGCTCGGC ((..(((....)))..)), in data set [1], the folding enthalpy was -17.7 kcal/mol. The Tm in data set [2] was determined as 36.7 °C.
As for GCATTCGAAAGAAAGTGC ((((((....)))..))), the folding enthalpy in data set [1] is -12.4 kcal/mol. Further, the Tm in data set [2] came out at 30.4 °C.
On the same counts, the results for GCGGAAATCCGC ((((....)))) are -20.4 kcal/mol and 51.6 °C.
On the same counts, the results for GATCTTTAATAAGATC ((((((....)))))) are -31.1 kcal/mol and 40.9 °C.
On the same counts, the results for GTGATCGAAAGATGTCAC ((((((....)))..))) are -13.7 kcal/mol and 29.9 °C.
Regarding GTTGAGGGAAACTTCGAC ((.((.(....).)).)), the folding enthalpy in data set [1] was -20.3 kcal/mol. Moreover, in data set [2], the Tm came to 31.5 °C.
On the same counts, the results for CTTCGGAAACGAAG (((((....))))) are -20.9 kcal/mol and 50.3 °C.
On the same counts, the results for GCCAACGAAAGTTTAGGC ((((((....)))..))) are -28.2 kcal/mol and 43.8 °C.
Turning to GGCATGACGAAAGTCGCC (((..(((....)))))), the folding enthalpy in data set [1] is -28.3 kcal/mol. For the same sequence, the Tm in data set [2] worked out at 52.6 °C.
On the same counts, the results for GATGGCGAAAGCCCGATC ((((((....)))..))) are -9.89 kcal/mol and 27.7 °C.
